Test results: ChEMBL document CHEMBL1138564, “Microwave-induced synthesis and anti-microbial activities of 7,10,11,12-tetrahydrobenzo[c]acridin-8(9H)-one derivatives” (2009)
≈ marks a conversion by molar mass, not a printed value. Calls of active or inactive are those of the source. The rule behind the calls is not given here.

Experiments:
Escherichia coli [1] = experiment: Antimicrobial activity against Escherichia coli NCIM 2065 at 500 ug/disk after 24 hrs by disk diffusion method; assay type: functional; details: NCIM 2065, 24 h, read-out: DIZ
How it was run: (§1)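 Disc diffusion on Mueller–Hinton agar. 100 µl of bacterial suspension at 10⁸ CFU/ml is spread on the plate. Discs carry test compounds at two loadings, dissolved in DMSO; DMSO alone serves as negative control. Ofloxacin disc is the positive reference. Plates are incubated at 37 °C for 24 h, and the inhibition zone diameter is measured.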

Pseudomonas aeruginosa [2] = experiment: Antimicrobial activity against Pseudomonas aeruginosa NCIM 2200 at 500 ug/disk after 24 hrs by disk diffusion method; assay type: functional
How it was run: (§2)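 Disc diffusion. 100 µl of bacterial suspension at 10⁸ CFU/ml was spread on Mueller–Hinton agar. Discs loaded with test compound dissolved in DMSO were placed on the lawn, with a DMSO-only disc as negative control. Plates were incubated at 37 °C for 24 h, and the inhibition zone diameter was measured.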

Aspergillus parasiticus [3] = experiment: Antimicrobial activity against Aspergillus parasiticus NCIM 904 at 500 ug/disk after 72 hrs by disk diffusion method; assay type: functional; details: NCIM 904, 72 h, read-out: DIZ
How it was run: (§3)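 Disc diffusion on Sabouraud's dextrose agar. 100 µl of fungal suspension at 10⁶ CFU/ml is spread on the plate. Discs carry test compounds at two loadings in DMSO; DMSO alone is the negative control. Clotrimazole disc is the positive reference. Plates are incubated at 27 °C for 72 h, and the zone of inhibition diameter is measured.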

Trichoderma viride [4] = experiment: Antimicrobial activity against Trichoderma viride NCIM 1195 at 500 ug/disk after 72 hrs by disk diffusion method; assay type: functional; details: NCIM 1195, 72 h, read-out: DIZ
How it was run: (§4)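 Fungal disc diffusion. 100 µl of suspension at 10⁶ CFU/ml was spread on Sabouraud's dextrose agar. Discs carrying test compound in DMSO were applied, with a DMSO-only disc as negative control. Plates were incubated at 27 °C for 72 h, and the zone of inhibition diameter was measured.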

Staphylococcus [5] = experiment: Antimicrobial activity against Staphylococcus albus NCIM 2178 at 1000 ug/disk after 24 hrs by disk diffusion method; assay type: functional; details: NCIM 2178, 24 h, read-out: DIZ; how it was run: as §2
Staphylococcus [6] = experiment: Antimicrobial activity against Staphylococcus albus NCIM 2178 at 500 ug/disk after 24 hrs by disk diffusion method; assay type: functional; details: NCIM 2178, 24 h, read-out: DIZ; how it was run: as §2
Salmonella typhimurium [7] = experiment: Antimicrobial activity against Salmonella Typhimurium NCIM 2501 at 1000 ug/disk after 24 hrs by disk diffusion method; assay type: functional, Salmonella enterica subsp. enterica serovar Typhimurium; details: Salmonella enterica, NCIM 2501, 24 h; read-out: DIZ; how it was run: as §2
Trichoderma viride [8] = experiment: Antimicrobial activity against Trichoderma viride NCIM 1195 at 1000 ug/disk after 72 hrs by disk diffusion method; assay type: functional; details: NCIM 1195, 72 h, read-out: DIZ; how it was run: as §4
Aspergillus flavus [9] = experiment: Antimicrobial activity against Aspergillus flavus NCIM 902 at 500 ug/disk after 72 hrs by disk diffusion method; assay type: functional; details: NCIM 902, 72 h, read-out: DIZ; how it was run: as §3
Lipomyces lipofer [10] = experiment: Antimicrobial activity against Lipomyces lipofer NCIM 3252 at 500 ug/disk after 72 hrs by disk diffusion method; assay type: functional; details: NCIM 3252, 72 h, read-out: DIZ; how it was run: as §3
Pseudomonas aeruginosa [11] = experiment: Antimicrobial activity against Pseudomonas aeruginosa NCIM 2200 at 1000 ug/disk after 24 hrs by disk diffusion method; assay type: functional; how it was run: as §1
Penicillium chrysogenum [12] = experiment: Antimicrobial activity against Penicillium chrysogenum NCIM 707 at 500 ug/disk after 72 hrs by disk diffusion method; assay type: functional; how it was run: as §3
Escherichia coli [13] = experiment: Antimicrobial activity against Escherichia coli NCIM 2065 at 1000 ug/disk after 24 hrs by disk diffusion method; assay type: functional; details: NCIM 2065, 24 h, read-out: DIZ; how it was run: as §1
Klebsiella aerogenes = experiment: Antimicrobial activity against Klebsiella aerogenes NCIM 2239 at 500 ug/disk after 24 hrs by disk diffusion method; assay type: functional; details: NCIM 2239, 24 h, read-out: DIZ; how it was run: as §1
Proteus vulgaris [14] = experiment: Antimicrobial activity against Proteus vulgaris NCIM 2027 at 500 ug/disk after 24 hrs by disk diffusion method; assay type: functional; details: NCIM 2027, 24 h, read-out: DIZ; how it was run: as §1
[15] = tested on: Rhodococcus corynebacterioides; experiment: Antimicrobial activity against Corynebacterium rubrum NCIM 2252 at 1000 ug/disk after 24 hrs by disk diffusion method; assay type: functional; details: Rhodococcoides corynebacterioides, NCIM 2252, 24 h; read-out: DIZ; how it was run: as §1
Escherichia coli [16] = experiment: Antimicrobial activity against Escherichia coli NCIM 2065 after 24 hrs by serial dilution method; assay type: functional; details: NCIM 2065, 24 h
How it was run: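 Broth dilution MIC in nutrient broth, run only for organisms found sensitive in disc diffusion. Compounds are two-fold serially diluted in 1 ml sterile broth per tube, spanning 3.9 to 1000. Inoculated tubes are incubated at 37 °C for 24 h.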

Aliivibrio fischeri [17] = experiment: Antimicrobial activity against Vibrio fischeri NCIM 2154 after 24 hrs by serial dilution method; assay type: functional; details: NCIM 2154, 24 h
Salmonella typhimurium [18] = experiment: Antimicrobial activity against Salmonella Typhimurium NCIM 2501 at 500 ug/disk after 24 hrs by disk diffusion method; assay type: functional, Salmonella enterica subsp. enterica serovar Typhimurium; details: Salmonella enterica, NCIM 2501, 24 h; read-out: DIZ; how it was run: as §2
Rhodotorula mucilaginosa [19] = experiment: Antimicrobial activity against Rhodotorula rubra NCIM 3174 at 1000 ug/disk after 72 hrs by disk diffusion method; assay type: functional; details: NCIM 3174, 72 h, read-out: DIZ; how it was run: as §4
Penicillium chrysogenum [20] = experiment: Antimicrobial activity against Penicillium chrysogenum NCIM 707 at 1000 ug/disk after 72 hrs by disk diffusion method; assay type: functional; how it was run: as §3
Aliivibrio fischeri [21] = experiment: Antimicrobial activity against Vibrio fischeri NCIM 2154 at 1000 ug/disk after 24 hrs by disk diffusion method; assay type: functional; details: NCIM 2154, 24 h, read-out: DIZ; how it was run: as §2
Lipomyces lipofer [22] = experiment: Antimicrobial activity against Lipomyces lipofer NCIM 3252 at 1000 ug/disk after 72 hrs by disk diffusion method; assay type: functional; details: NCIM 3252, 72 h, read-out: DIZ; how it was run: as §3
Bacillus cereus = experiment: Antimicrobial activity against Bacillus cereus NCIM 2155 at 1000 ug/disk after 24 hrs by disk diffusion method; assay type: functional; details: NCIM 2155, 24 h, read-out: DIZ; how it was run: as §1
Rhodotorula mucilaginosa [23] = experiment: Antimicrobial activity against Rhodotorula rubra NCIM 3174 at 500 ug/disk after 72 hrs by disk diffusion method; assay type: functional; details: NCIM 3174, 72 h, read-out: DIZ; how it was run: as §4
Aspergillus flavus [24] = experiment: Antimicrobial activity against Aspergillus flavus NCIM 902 after 72 hrs by serial dilution method; assay type: functional; details: NCIM 535, 72 h, in the assay text read “NCIM 535” for “NCIM 902”
How it was run: (§5)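 MIC by broth dilution in Sabouraud's dextrose broth, only for fungi sensitive in disc diffusion. Two-fold serial dilutions of compounds are made in 1 ml broth per tube, range 3.9 to 1000. Inoculated tubes are incubated at 27 °C for 72 h.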

Proteus vulgaris [25] = experiment: Antimicrobial activity against Proteus vulgaris NCIM 2027 at 1000 ug/disk after 24 hrs by disk diffusion method; assay type: functional; details: NCIM 2027, 24 h, read-out: DIZ; how it was run: as §1
Aliivibrio fischeri [26] = experiment: Antimicrobial activity against Vibrio fischeri NCIM 2154 at 500 ug/disk after 24 hrs by disk diffusion method; assay type: functional; details: NCIM 2154, 24 h, read-out: DIZ; how it was run: as §2
Aspergillus flavus [27] = experiment: Antimicrobial activity against Aspergillus flavus NCIM 902 at 1000 ug/disk after 72 hrs by disk diffusion method; assay type: functional; details: NCIM 902, 72 h, read-out: DIZ; how it was run: as §3
[28] = tested on: Rhodococcus corynebacterioides; experiment: Antimicrobial activity against Corynebacterium rubrum NCIM 2252 at 500 ug/disk after 24 hrs by disk diffusion method; assay type: functional; details: Rhodococcoides corynebacterioides, NCIM 2252, 24 h; read-out: DIZ; how it was run: as §1
Bacillus subtilis = experiment: Antimicrobial activity against Bacillus subtilis NCIM 2063 at 500 ug/disk after 24 hrs by disk diffusion method; assay type: functional; details: NCIM 2063, 24 h, read-out: DIZ; how it was run: as §1
Aspergillus fumigatus = experiment: Antimicrobial activity against Aspergillus fumigatus NCIM 902 at 500 ug/disk after 72 hrs by disk diffusion method; assay type: functional; how it was run: as §3
Aspergillus parasiticus [29] = experiment: Antimicrobial activity against Aspergillus parasiticus NCIM 904 after 72 hrs by serial dilution method; assay type: functional; details: NCIM 904, 72 h; how it was run: as §5

O=C1CCCC2=C1C(c1cccc([N+](=O)[O-])c1)c1ccc3ccccc3c1N2 (stereo not drawn)
zone of inhibition at 500 µg/disc (Escherichia coli [1]): 9 mm
diameter of the inhibition zone (DIZ) (Pseudomonas aeruginosa [2]): inactive
zone of inhibition at 500 µg/disc (Aspergillus parasiticus [3]): 11 mm
zone of inhibition at 500 µg/disc (Trichoderma viride [4]): 9 mm
zone of inhibition at 1000 µg/disc (Staphylococcus [5]): 11 mm
zone of inhibition at 500 µg/disc (Staphylococcus [6]): 8 mm
zone of inhibition at 1000 µg/disc (Salmonella typhimurium [7]): 10 mm
zone of inhibition at 1000 µg/disc (Trichoderma viride [8]): 10 mm
zone of inhibition at 500 µg/disc (Aspergillus flavus [9]): 8 mm
zone of inhibition at 500 µg/disc (Lipomyces lipofer [10]): 8 mm
diameter of the inhibition zone (DIZ) (Pseudomonas aeruginosa [11]): inactive
diameter of the inhibition zone (DIZ) (Penicillium chrysogenum [12]): inactive
zone of inhibition at 1000 µg/disc (Escherichia coli [13]): 12 mm
zone of inhibition at 500 µg/disc (Klebsiella aerogenes): 7 mm
zone of inhibition at 500 µg/disc (Proteus vulgaris [14]): 7 mm
zone of inhibition at 1000 µg/disc [15]: 8 mm
MIC (Escherichia coli [16]): 31.2 µg/mL (≈ 84.2 µM)
MIC (Aliivibrio fischeri [17]): 125 µg/mL (≈ 337 µM)
zone of inhibition at 500 µg/disc (Salmonella typhimurium [18]): 7 mm
zone of inhibition at 1000 µg/disc (Rhodotorula mucilaginosa [19]): 14 mm
diameter of the inhibition zone (DIZ) (Penicillium chrysogenum [20]): inactive
zone of inhibition at 1000 µg/disc (Aliivibrio fischeri [21]): 9 mm
zone of inhibition at 1000 µg/disc (Lipomyces lipofer [22]): 10 mm
zone of inhibition at 1000 µg/disc (Bacillus cereus): 10 mm
zone of inhibition at 500 µg/disc (Rhodotorula mucilaginosa [23]): 10 mm
MIC (Aspergillus flavus [24]): 31.2 µg/mL (≈ 84.2 µM)
zone of inhibition at 1000 µg/disc (Proteus vulgaris [25]): 9 mm
zone of inhibition at 500 µg/disc (Aliivibrio fischeri [26]): 7 mm
zone of inhibition at 1000 µg/disc (Aspergillus flavus [27]): 12 mm
zone of inhibition at 500 µg/disc [28]: 7 mm
zone of inhibition at 500 µg/disc (Bacillus subtilis): 10 mm
diameter of the inhibition zone (DIZ) (Aspergillus fumigatus): inactive
MIC (Aspergillus parasiticus [29]): 15.6 µg/mL (≈ 42.1 µM)
